Reference: ChEMBL document CHEMBL3352280, “Modulation of cAMP-specific PDE without emetogenic activity: new sulfide-like PDE7 inhibitors” (J Med Chem, 2014)
pIC50: −log10 of the molar value. The source made the active and inactive calls. No cut-off for these calls is given here.

How the values were obtained:
[1] = tested on: Mus musculus; assay: Emetogenic potential in surrogate emesis CD1 mouse model assessed as effect on xyclacine/ketamine-induced loss of righting reflex at 1 mg/kg, sc; format: ADME, organism-based; parameters: dose 1 mg/kg, route subcutaneous; conditions: in vivo
Procedure, shortened: (§1)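 Male CD1 mice (25–30 g) anesthetized ip with xylazine 10 mg/kg plus ketamine 100 mg/kg. Test agent or vehicle given sc 15 min later in 60% PEG/saline (0.1 mL/10 g). Duration of anesthesia is timed to return of righting reflex. Mean ± SEM, n = 10–19 per group, ANOVA with Dunnett post hoc test.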

[2] = tested on: Mus musculus; assay: Emetogenic potential in surrogate emesis CD1 mouse model assessed as effect on xyclacine/ketamine-induced loss of righting reflex at 5 mg/kg, sc; format: ADME, organism-based; parameters: dose 5 mg/kg, route subcutaneous; conditions: in vivo; procedure, shortened: as §1
[3] = target: T1, High affinity 3',5'-cyclic-AMP phosphodiesterase 7A (Homo sapiens, UniProt Q13946); assay: Inhibition of human recombinant PDE7A1 assessed as inhibition of hydrolysis of [3H]cAMP at 10 uM after 20 mins by scintillation proximity assay
T1 sequence (Q13946 whole entry): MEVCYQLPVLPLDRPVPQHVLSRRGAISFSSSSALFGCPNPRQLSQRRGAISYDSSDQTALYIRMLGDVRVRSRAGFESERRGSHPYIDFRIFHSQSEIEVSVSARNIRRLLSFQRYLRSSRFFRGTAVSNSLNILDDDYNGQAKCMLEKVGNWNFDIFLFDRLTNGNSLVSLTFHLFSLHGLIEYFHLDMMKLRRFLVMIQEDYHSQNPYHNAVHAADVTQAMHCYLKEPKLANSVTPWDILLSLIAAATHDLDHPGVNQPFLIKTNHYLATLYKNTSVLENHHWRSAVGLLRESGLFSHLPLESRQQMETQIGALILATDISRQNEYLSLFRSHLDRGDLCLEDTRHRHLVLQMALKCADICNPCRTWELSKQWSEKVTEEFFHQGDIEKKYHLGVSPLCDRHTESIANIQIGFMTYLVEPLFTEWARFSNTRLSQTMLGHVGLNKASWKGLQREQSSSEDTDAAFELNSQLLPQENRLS
Procedure, shortened: (§2)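 Scintillation proximity assay with human recombinant enzyme: PDE7A1 0.02 U, PDE3A 0.02 U, PDE7B 0.5 U, PDE8A 0.5 U. Enzyme incubated with 5 nCi [3H]cAMP and inhibitor in kit buffer for 20 min at 30 °C. SPA beads added and shaken 1 h at room temperature, settled 30 min, radioactivity counted.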

[4] = target: T1, High affinity 3',5'-cyclic-AMP phosphodiesterase 7A; assay: Inhibition of human recombinant PDE7A1 assessed as inhibition of hydrolysis of [3H]cAMP after 20 mins by scintillation proximity assay; procedure, shortened: as §2
[5] = target: T2, 3',5'-cyclic-AMP phosphodiesterase 7B (Homo sapiens, UniProt Q9NP56); assay: Inhibition of human recombinant PDE7B assessed as inhibition of hydrolysis of [3H]cAMP at 10 uM after 20 mins by scintillation proximity assay; procedure, shortened: as §2
T2 sequence (Q9NP56 whole entry): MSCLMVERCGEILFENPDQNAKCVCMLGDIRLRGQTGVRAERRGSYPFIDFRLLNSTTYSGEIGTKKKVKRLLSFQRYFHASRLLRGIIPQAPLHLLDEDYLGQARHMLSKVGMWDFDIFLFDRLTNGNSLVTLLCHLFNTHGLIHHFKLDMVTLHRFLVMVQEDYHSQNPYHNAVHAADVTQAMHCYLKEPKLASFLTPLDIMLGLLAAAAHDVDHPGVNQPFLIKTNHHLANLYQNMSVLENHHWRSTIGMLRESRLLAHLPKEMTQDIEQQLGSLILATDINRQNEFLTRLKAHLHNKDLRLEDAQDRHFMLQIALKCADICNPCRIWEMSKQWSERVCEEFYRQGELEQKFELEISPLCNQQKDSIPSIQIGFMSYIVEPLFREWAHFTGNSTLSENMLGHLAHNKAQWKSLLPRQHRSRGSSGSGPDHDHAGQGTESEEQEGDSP

[6] = target: T2, 3',5'-cyclic-AMP phosphodiesterase 7B; assay: Inhibition of human recombinant PDE7B assessed as inhibition of hydrolysis of [3H]cAMP after 20 mins by scintillation proximity assay; procedure, shortened: as §2
[7] = target: cGMP-inhibited 3',5'-cyclic phosphodiesterase 3A (Homo sapiens) (UniProt Q14432); assay: Inhibition of human recombinant PDE3A assessed as inhibition of hydrolysis of [3H]cAMP at 10 uM after 20 mins by scintillation proximity assay; procedure, shortened: as §2
Sequence of cGMP-inhibited 3',5'-cyclic phosphodiesterase 3A (Homo sapiens) (Q14432 whole entry): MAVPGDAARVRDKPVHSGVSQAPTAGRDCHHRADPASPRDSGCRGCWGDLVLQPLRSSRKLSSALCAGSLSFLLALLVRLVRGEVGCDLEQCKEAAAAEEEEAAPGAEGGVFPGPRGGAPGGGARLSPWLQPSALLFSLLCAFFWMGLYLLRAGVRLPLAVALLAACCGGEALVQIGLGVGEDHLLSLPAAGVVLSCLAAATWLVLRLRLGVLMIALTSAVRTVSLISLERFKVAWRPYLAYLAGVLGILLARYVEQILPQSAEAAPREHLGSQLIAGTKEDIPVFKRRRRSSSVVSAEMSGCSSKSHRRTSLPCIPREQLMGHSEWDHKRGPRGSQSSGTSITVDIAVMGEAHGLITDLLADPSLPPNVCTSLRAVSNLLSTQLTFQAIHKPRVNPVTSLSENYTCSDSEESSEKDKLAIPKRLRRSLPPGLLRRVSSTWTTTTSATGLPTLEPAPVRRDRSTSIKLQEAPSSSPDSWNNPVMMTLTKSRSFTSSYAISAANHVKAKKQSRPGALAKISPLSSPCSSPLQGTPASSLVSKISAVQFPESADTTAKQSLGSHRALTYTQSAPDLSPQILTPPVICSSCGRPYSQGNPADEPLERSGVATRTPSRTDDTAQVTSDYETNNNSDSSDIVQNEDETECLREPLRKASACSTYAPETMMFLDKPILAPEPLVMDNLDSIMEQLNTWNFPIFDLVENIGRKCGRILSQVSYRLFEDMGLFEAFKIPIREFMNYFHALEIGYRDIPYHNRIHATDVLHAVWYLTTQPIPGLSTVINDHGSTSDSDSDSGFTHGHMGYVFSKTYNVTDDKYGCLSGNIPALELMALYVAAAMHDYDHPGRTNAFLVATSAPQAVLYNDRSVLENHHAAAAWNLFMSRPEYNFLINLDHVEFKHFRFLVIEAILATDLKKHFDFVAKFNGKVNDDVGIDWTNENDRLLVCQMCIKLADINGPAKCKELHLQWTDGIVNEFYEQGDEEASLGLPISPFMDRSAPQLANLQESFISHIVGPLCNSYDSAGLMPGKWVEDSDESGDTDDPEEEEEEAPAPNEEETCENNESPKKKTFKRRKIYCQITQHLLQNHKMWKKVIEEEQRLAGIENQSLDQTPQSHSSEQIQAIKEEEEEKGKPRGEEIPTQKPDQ

[8] = target: T3, 3',5'-cyclic-AMP phosphodiesterase 4D (Homo sapiens, UniProt Q08499); assay: Inhibition of human recombinant PDE4D3 assessed at 10 uM after 60 mins by IMAP fluorescence polarization assay
T3 sequence (Q08499 whole entry): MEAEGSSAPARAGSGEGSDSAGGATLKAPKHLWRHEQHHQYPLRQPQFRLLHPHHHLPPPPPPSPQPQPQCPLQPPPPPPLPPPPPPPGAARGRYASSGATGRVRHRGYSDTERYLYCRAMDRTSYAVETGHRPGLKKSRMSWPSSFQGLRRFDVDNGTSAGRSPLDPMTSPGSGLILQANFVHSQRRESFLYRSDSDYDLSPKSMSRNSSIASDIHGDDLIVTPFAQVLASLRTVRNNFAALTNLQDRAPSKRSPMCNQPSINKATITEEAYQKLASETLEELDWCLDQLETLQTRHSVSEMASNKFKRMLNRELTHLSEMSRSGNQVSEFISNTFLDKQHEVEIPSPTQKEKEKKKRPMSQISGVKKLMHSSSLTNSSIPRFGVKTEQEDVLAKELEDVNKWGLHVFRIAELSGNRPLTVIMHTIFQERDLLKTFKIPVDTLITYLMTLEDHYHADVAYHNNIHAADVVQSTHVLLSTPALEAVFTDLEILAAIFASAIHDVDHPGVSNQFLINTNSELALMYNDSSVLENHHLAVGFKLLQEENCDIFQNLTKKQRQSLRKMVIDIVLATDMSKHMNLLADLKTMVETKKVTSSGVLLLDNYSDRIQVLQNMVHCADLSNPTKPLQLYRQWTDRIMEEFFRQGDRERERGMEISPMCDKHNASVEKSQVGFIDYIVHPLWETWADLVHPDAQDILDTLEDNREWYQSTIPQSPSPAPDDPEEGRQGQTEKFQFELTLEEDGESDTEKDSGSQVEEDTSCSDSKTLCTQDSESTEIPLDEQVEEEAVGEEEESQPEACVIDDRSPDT

[9] = target: T3, 3',5'-cyclic-AMP phosphodiesterase 4D; assay: Inhibition of human recombinant PDE4D3 assessed after 60 mins by IMAP fluorescence polarization assay
[10] = target: T4, 3',5'-cyclic-AMP phosphodiesterase 4B (Homo sapiens, UniProt Q07343); assay: Inhibition of human recombinant PDE4B2 assessed at 10 uM after 60 mins by IMAP fluorescence polarization assay
T4 sequence (Q07343 whole entry): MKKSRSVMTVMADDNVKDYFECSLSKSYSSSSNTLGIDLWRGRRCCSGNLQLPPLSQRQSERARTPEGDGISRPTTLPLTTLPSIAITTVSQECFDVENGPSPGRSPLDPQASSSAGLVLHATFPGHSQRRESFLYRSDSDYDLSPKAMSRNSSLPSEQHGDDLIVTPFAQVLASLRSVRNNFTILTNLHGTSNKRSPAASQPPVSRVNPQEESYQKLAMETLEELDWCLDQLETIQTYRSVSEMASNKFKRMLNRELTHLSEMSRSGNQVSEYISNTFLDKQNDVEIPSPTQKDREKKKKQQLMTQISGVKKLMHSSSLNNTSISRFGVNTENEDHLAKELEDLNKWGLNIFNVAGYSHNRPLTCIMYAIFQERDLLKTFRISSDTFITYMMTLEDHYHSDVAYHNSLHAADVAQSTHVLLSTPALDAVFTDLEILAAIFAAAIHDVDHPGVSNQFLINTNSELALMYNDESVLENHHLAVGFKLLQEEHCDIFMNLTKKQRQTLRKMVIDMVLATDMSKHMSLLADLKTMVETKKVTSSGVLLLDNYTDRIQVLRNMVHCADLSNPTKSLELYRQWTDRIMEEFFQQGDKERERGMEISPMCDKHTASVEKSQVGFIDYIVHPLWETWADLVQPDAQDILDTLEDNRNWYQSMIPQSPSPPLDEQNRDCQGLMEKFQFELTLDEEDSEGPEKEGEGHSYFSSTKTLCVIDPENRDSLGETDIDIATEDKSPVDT

[11] = target: T4, 3',5'-cyclic-AMP phosphodiesterase 4B; assay: Inhibition of human recombinant PDE4B2 assessed after 60 mins by IMAP fluorescence polarization assay
[12] = target: Dual specificity calcium/calmodulin-dependent 3',5'-cyclic nucleotide phosphodiesterase 1A (Homo sapiens) (UniProt P54750); assay: Inhibition of human recombinant PDE1A assessed at 10 uM after 60 mins by IMAP fluorescence polarization assay
Sequence of Dual specificity calcium/calmodulin-dependent 3',5'-cyclic nucleotide phosphodiesterase 1A (Homo sapiens) (P54750 whole entry): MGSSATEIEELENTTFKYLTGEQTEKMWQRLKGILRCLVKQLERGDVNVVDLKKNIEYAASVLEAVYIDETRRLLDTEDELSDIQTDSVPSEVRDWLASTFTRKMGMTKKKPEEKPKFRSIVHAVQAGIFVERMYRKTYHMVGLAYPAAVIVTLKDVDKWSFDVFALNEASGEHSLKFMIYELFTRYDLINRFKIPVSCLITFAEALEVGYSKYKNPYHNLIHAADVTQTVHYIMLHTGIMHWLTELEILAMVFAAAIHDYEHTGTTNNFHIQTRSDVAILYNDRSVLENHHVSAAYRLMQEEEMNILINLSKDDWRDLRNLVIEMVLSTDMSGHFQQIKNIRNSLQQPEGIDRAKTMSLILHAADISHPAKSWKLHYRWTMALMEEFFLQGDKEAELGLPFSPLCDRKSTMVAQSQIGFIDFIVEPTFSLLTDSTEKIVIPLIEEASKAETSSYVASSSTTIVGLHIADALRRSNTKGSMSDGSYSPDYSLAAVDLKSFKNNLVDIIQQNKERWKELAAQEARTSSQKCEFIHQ
Procedure, shortened: (§3)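 Fluorescence polarization IMAP assay. PDE1 at 2 U and PDE9 at 0.05 U, incubated with 1 nM fluorescein-cAMP (or fluorescein-cGMP for PDE5) plus inhibitor for 60 min at ambient temperature. Stopped with IMAP binding reagent, stood 1 h, FP ratio read. IC50 from a sigmoidal fit of FP versus log concentration. Means ± SD of two experiments with duplicates.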

[13] = target: cGMP-specific 3',5'-cyclic phosphodiesterase (Homo sapiens) (UniProt O76074); assay: Inhibition of human recombinant PDE5A assessed at 10 uM after 60 mins by IMAP fluorescence polarization assay; procedure, shortened: as §3
[14] = target: High affinity cAMP-specific and IBMX-insensitive 3',5'-cyclic phosphodiesterase 8A (Homo sapiens) (UniProt O60658); assay: Inhibition of PDE8A (unknown origin) at 10 uM; procedure, shortened: as §2
[15] = target: High affinity cGMP-specific 3',5'-cyclic phosphodiesterase 9A (Homo sapiens) (UniProt O76083); assay: Inhibition of human recombinant PDE9A assessed at 10 uM after 60 mins by IMAP fluorescence polarization assay; procedure, shortened: as §3
Sequence of High affinity cGMP-specific 3',5'-cyclic phosphodiesterase 9A (Homo sapiens) (O76083 whole entry): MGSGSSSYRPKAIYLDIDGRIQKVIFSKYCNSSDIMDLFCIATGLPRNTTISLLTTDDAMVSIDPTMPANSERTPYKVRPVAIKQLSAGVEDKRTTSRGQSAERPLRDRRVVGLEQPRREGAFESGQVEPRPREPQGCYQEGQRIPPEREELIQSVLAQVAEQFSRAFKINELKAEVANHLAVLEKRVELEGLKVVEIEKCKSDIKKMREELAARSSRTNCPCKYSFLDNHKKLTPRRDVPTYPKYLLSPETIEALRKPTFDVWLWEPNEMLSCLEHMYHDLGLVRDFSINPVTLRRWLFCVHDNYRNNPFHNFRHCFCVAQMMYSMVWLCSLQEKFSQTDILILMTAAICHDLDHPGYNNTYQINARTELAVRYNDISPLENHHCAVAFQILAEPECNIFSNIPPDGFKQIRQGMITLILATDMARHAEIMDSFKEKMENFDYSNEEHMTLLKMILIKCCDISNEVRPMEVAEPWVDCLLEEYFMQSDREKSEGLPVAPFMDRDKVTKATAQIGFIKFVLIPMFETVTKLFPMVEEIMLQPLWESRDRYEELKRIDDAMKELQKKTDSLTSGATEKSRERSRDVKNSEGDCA

[16] = tested on: SH-SY5Y; assay: Cytoprotective activity against 6-OHDA-induced death of human SH-SY5Y cells pretreated for 1 hr at 10 uM measured 16 hrs post 6-OHDA challenge by MTT assay; format: functional, cell-based
Procedure, shortened: (§4)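 Human neuroblastoma SH-SY5Y grown in F12/EMEM with 2 mM glutamine, 1% nonessential amino acids and 15% FBS at 37 °C, 5% CO2. Semiconfluent cells pretreated 1 h with compound, then 6-OHDA (35 μM) added for 16 h. Viability by MTT (0.5 mg/mL, 4 h), SDS/HCl solubilisation, absorbance 595 nm. Mean ± SD of three experiments.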

[17] = tested on: Astrocyte; assay: Inhibition of LPS-induced NO production in rat astrocytes treated for 1 hr at 10 uM before LPS challenge measured after 24 hrs by Griess assay; format: functional, cell-based
Procedure, shortened: (§5)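 After 2 days, cells were pretreated with compound (10 μM), then LPS (10 μg/mL) was added for 24 h. Nitrite in the supernatant was measured by Griess reagent (15 min, room temperature, absorbance 492/540 nm). Mean ± SD of three experiments.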

[18] = tested on: Microglia; assay: Inhibition of LPS-induced NO production in rat microglia treated for 1 hr at 10 uM before LPS challenge measured after 24 hrs by Griess assay; format: functional; procedure, shortened: as §5
[19] = target: cAMP and cAMP-inhibited cGMP 3',5'-cyclic phosphodiesterase 10A (Homo sapiens) (UniProt Q9Y233); assay: Inhibition of human recombinant PDE10A assessed at 10 uM after 20 mins by scintillation proximity assay
[20] = target: Phosphodiesterase 7 (Homo sapiens, UniProt Q13946+Q9NP56); assay: Inhibition of PDE7 in human SH-SY5Y cells assessed as increase in CREB phosphorylation at 10 uM by Western blot analysis
Sequence of Phosphodiesterase 7 (Q13946 whole entry, looked up): as the sequence (Q13946 whole entry) above
Sequence of Phosphodiesterase 7 (Q9NP56 whole entry, looked up): as the sequence (Q9NP56 whole entry) above

[21] = tested on: SH-SY5Y; assay: Cytoprotective activity against 6-OHDA-induced death of human SH-SY5Y cells pretreated for 1 hr at 30 uM measured 16 hrs post 6-OHDA challenge by MTT assay; format: functional, cell-based; conditions: 10 uM, in the assay text read “10 uM” for “30 uM”; procedure, shortened: as §4
[22] = tested on: Mus musculus; assay: Emetogenic potential in surrogate emesis CD1 mouse model assessed as effect on xyclacine/ketamine-induced loss of righting reflex at 2.5 to 10 mg/kg, sc; format: ADME, organism-based; parameters: dose 2.5-10 mg/kg, route subcutaneous; conditions: in vivo; procedure, shortened: as §1
[23] = tested on: Astrocyte; assay: Inhibition of LPS-induced NO production in rat astrocytes; format: functional, cell-based
[24] = tested on: Mus musculus; assay: Emetogenic potential in surrogate emesis CD1 mouse model assessed as effect on xyclacine/ketamine-induced loss of righting reflex at 1 mg/kg, sc; conditions: in vivo

Structure (SMILES): O=C(Nc1c(Cl)cncc1Cl)c1ccc(OC(F)F)c(OCC2CC2)c1 [ROFLUMILAST]
- Activity [1]: Toxic
- Activity [2]: Toxic

Structure (SMILES): O=[N+]([O-])c1ccc(Sc2ccncc2)c(Cl)c1
- inhibition [3]: 85%
- pIC50 [4]: 6.74
- inhibition [5]: 94%
- pIC50 [6]: 6.22
- inhibition [7]: 27%
- inhibition [8]: 65%
- pIC50 [9]: 5.14
- inhibition [10]: 69%
- pIC50 [11]: 5.18
- inhibition [12]: 39%
- inhibition [13]: 21%
- inhibition [14]: 2.4%
- inhibition [15]: 1%
- Activity [16]: Active
- inhibition [17]: Active
- inhibition [18]: Active
- inhibition [19]: 29.4%
- Activity [20]: inactive

Structure (SMILES): Nc1ccc(Sc2ccc(Cl)cc2[N+](=O)[O-])cc1
- inhibition [3]: 81%
- pIC50 [4]: 6.43
- inhibition [5]: 82%
- pIC50 [6]: 5.52
- inhibition [7]: 37%
- inhibition [8]: 7%
- inhibition [10]: 4%
- inhibition [12]: 36%
- inhibition [13]: 28%
- inhibition [14]: 1.2%
- inhibition [15]: 7%
- Activity [16]: Active
- Activity [21]: Active
- inhibition [17]: Active
- inhibition [18]: Active
- Activity [22]: Non-toxic
- inhibition [19]: 57.5%
- Activity [20]: inactive

Structure (SMILES): O=[N+]([O-])c1ccc(Sc2ccccn2)c(Cl)c1
- inhibition [3]: 69%
- pIC50 [4]: 5.89
- inhibition [5]: 39%
- inhibition [7]: 44%
- inhibition [8]: 24%
- inhibition [10]: 35%
- Activity [16]: Active
- inhibition [23]: Active
- inhibition [17]: Active
- inhibition [18]: Active

Structure (SMILES): COc1ccc(C2CNC(=O)C2)cc1OC1CCCC1 (configuration not stated) [ROLIPRAM]
- inhibition [3]: 3.1%
- inhibition [7]: 9.42%
- Activity [1]: Toxic
- Activity [24]: Toxic
